The species named for data set [1] is Rattus norvegicus. The data set can be described thus: […] uptake of compound was determined in rat heart at 5 min following femoral injection of radiotracer. It is filed as functional, Myocardium. The method, boiled down:
(§1)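 Sprague–Dawley rats under ether anesthesia received the ⁶⁷Cu complex (~2 µCi in 0.2 mL) into the femoral vein. Dosing solution was saline with ca. 5% ethanol and ≤0.5% DMSO, filtered at 0.2 µm, with radiochemical purity by silica TLC (ethanol). Organ radioactivity is expressed as % injected dose per organ. Mean ± SD, three rats per time point.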

The species entered for data set [2] is Rattus norvegicus. The data set can be described thus: […] uptake of compound was determined in rat brain at 1 min following femoral injection of radiotracer. The data set is classed as functional. The method, boiled down:
as §1

The species entered for data set [3] is Rattus norvegicus. The data set can be described thus: […] uptake of compound was determined in rat brain at 120 min following femoral injection of radiotracer. The data set is classed as functional. In a few lines:
as §1

The species named for data set [4] is Rattus norvegicus. As to the kind of experiment: […] uptake of compound was determined in rat heart at 1 min following femoral injection of radiotracer. The data set is classed as functional, Myocardium. In a few lines:
as §1

The species named for data set [5] is Rattus norvegicus. The data set can be described thus: […] uptake of compound was determined in rat brain at 5 min following femoral injection of radiotracer. It is filed as functional. The method, boiled down:
as §1

Data set [6] is filed under the species Rattus norvegicus. As to the kind of experiment: […] uptake of compound was determined in rat heart at 120 min following femoral injection of radiotracer. It is filed as functional, Myocardium. The method, boiled down:
as §1

The next data set deals with Albumin (Homo sapiens, UniProt P02768). As to the kind of experiment: Binding of compound in order to assess the amount of free (non-albumin-associated) radiotracer present in solutions of human serum albumin (35 mg/mL saline). In a few lines: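 ⁶⁷Cu complex (1–2 µL per 1 mL) mixed into freshly prepared albumin in normal saline. Within 2 min, loaded into 30,000 Da NMWL centrifugal ultrafilters and spun at once at 1000g, 20 min, 20 °C, 45° fixed-angle rotor. Filtrate and unfiltered solution γ-counted. Free % is the protein filtrate/unfiltered ratio divided by the same ratio in protein-free saline, ×100. Mean ± SD of 6–12 measurements.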

The target in data set [7] is Serum albumin (Canis lupus familiaris) (UniProt P49822). As to the kind of experiment: Binding of compound in order to assess the amount of free (non-albumin-associated) radiotracer present in solutions of dog serum albumin (35 mg/mL saline).
Serum albumin (Canis lupus familiaris), sequence (P49822 whole entry, looked up): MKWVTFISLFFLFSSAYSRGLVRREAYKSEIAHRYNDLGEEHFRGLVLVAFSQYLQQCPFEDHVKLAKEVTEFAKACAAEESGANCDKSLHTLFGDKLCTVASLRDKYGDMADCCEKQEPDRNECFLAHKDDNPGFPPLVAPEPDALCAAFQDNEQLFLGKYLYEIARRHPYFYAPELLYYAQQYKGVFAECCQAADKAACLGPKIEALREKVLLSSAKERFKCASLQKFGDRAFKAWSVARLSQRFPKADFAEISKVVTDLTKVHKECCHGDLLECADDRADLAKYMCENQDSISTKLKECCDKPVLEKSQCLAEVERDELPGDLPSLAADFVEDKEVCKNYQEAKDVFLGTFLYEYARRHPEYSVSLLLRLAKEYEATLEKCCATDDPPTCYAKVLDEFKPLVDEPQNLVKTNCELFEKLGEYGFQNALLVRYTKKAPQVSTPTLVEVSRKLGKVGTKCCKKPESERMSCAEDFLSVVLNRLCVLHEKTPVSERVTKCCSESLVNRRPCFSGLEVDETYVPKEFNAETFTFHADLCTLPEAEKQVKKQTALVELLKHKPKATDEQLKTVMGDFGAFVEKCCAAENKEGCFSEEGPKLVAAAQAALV

Albumin, sequence (P02768 whole entry): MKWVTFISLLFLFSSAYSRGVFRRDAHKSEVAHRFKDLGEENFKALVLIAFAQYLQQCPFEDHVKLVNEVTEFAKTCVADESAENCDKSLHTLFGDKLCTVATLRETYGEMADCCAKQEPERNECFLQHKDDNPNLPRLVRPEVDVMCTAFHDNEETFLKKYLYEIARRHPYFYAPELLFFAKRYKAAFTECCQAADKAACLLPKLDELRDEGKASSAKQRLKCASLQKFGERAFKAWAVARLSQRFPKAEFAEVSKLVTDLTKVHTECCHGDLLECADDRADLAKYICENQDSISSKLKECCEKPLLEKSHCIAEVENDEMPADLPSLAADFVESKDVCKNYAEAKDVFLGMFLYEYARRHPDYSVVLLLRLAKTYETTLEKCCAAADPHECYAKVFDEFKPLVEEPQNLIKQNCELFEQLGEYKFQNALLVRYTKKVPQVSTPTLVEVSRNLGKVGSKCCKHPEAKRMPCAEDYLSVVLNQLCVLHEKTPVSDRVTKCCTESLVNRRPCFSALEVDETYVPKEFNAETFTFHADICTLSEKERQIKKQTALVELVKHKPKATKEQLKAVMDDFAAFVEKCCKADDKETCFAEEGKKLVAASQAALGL

With `CC(/C=N/N=C(\S)N(C)C)=N\N=C(\N)S`, the Dose in the data set filed under Rattus norvegicus [1] came to 1.23%; in the data set filed under Rattus norvegicus [2], 2.79%; in the data set filed under Rattus norvegicus [3], 1.98%; in the data set listed under Rattus norvegicus [4], 1.59%; in the data set listed under Rattus norvegicus [5], 1.97%; in the data set filed under Rattus norvegicus [6] it was 1.05%.

On to `C/N=C(\S)N/N=C(C)/C=N/N=C(\S)N(C)C`, for which the Dose in the data set filed under Rattus norvegicus [1] stood at 1.27%; in the data set filed under Rattus norvegicus [2] it was 2.76%; in the data set filed under Rattus norvegicus [3] it was 1.63%; in the data set listed under Rattus norvegicus [4], 1.43%; in the data set filed under Rattus norvegicus [5], 1.8%; in the data set filed under Rattus norvegicus [6], 0.89%.

Turning to “Copper complex of Propane-1,2-diylidene-N-thiourea-N-amino-methylaminomethanethione [listing 1 of 2 here]”, the Free complex on Albumin amounted to 8.6%; in data set [7], 46.5%.

Take “Copper complex of Propane-1,2-diylidene-N-amino-methylaminomethanethione-N-amino-dimethylaminomethanethione”: the figures for the Free complex (on Albumin; in data set [7]) were 5.4% and 25.7%, respectively.

Take `CC(/C=N/N=C(/N)S)=N\N=C(\N)S` [PYRUVALDEHYDE BIS(THIOSEMICARBAZONE)(PTS)]: the Dose in the data set listed under Rattus norvegicus [1] was 2.3%; in the data set listed under Rattus norvegicus [2], 0.46%; in the data set filed under Rattus norvegicus [4] it was 2.8%; in the data set filed under Rattus norvegicus [5], 0.29%.

In the case of `C/N=C(\S)N/N=C/C(C)=N/N/C(S)=N/C`, the Dose in the data set listed under Rattus norvegicus [1] stood at 3.4%; in the data set filed under Rattus norvegicus [2], 3%; in the data set listed under Rattus norvegicus [3] it was 3.2%; in the data set listed under Rattus norvegicus [4], 2.7%; in the data set listed under Rattus norvegicus [5], 3%; in the data set listed under Rattus norvegicus [6], 3.3%.

Turning to `C/N=C(\S)N/N=C(C)/C=N/N=C(/N)S`, the Dose is listed as 2.86% in the data set listed under Rattus norvegicus [1]; 1.72% in the data set filed under Rattus norvegicus [2]; 1.67% in the data set listed under Rattus norvegicus [3]; 2.84% in the data set filed under Rattus norvegicus [4]; 1.81% in the data set filed under Rattus norvegicus [5]; 2.59% in the data set listed under Rattus norvegicus [6].

For `C/N=C(\S)N/N=C/C(C)=N/N=C(/N)S`, the Dose was determined as 2.44% in the data set listed under Rattus norvegicus [1]; 1.4% in the data set filed under Rattus norvegicus [2]; 1.1% in the data set filed under Rattus norvegicus [3]; 2.73% in the data set listed under Rattus norvegicus [4]; 1.37% in the data set filed under Rattus norvegicus [5]; 2.03% in the data set filed under Rattus norvegicus [6].

On to “Copper complex of Propane-1,2-diylidene-N-thiourea-N-amino-methylaminomethanethione [listing 2 of 2 here]”, for which the Free complex was 10.4% on Albumin and 57.4% in data set [7].

For “Copper complex of Propane-1,2-diylidene-N-thiourea-N-amino-dimethylaminomethanethione”, the results for the Free complex (on Albumin; in data set [7]) were 17.2% and 57.6%, respectively.

With `CC(/C=N/N=C(\S)N(C)C)=N\N=C(/S)N(C)C`, the Dose in the data set listed under Rattus norvegicus [1] is reported as 0.43%; in the data set listed under Rattus norvegicus [2], 3.1%; in the data set filed under Rattus norvegicus [4] it was 0.97%; in the data set listed under Rattus norvegicus [5] it was 2.2%.

For “Propyl glyoxal bis(thiosemicarbazone)(67Cu-n-PrTS)”, the Free complex on Albumin is reported as 37%; in data set [7] it was 30.3%.

The values above are taken from ChEMBL document CHEMBL1130014, “Mixed bis(thiosemicarbazone) ligands for the preparation of copper radiopharmaceuticals: synthesis and evaluation of tetradentate ligands containing two dissimilar thiosemicarbazone functions” (J Med Chem, 1997).
